Source: ChEMBL document CHEMBL1123737, “Synthesis, absolute configuration, and antibacterial activity of 6,7-dihydro-5,8-dimethyl-9-fluoro-1-oxo-1H,5H- benzo[ij]quinolizine-2-carboxylic acid” (1987)
≈ marks a conversion by molar mass, not a printed value.

Key:
[1] = test system: Staphylococcus epidermidis; experiment: In vitro antibacterial activity against Staphylococcus epidermidis ATCC 12228; assay type: functional
Outline: (§1)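 Agar dilution MIC. DMSO stocks at 5 mg/mL were serially 2-fold diluted in nutrient broth and mixed into Mueller-Hinton agar, with 5% defibrinated rabbit blood for hemophilic bacteria. Final range was 12.5 to 0.006 µg/mL. Overnight growth was suspended in saline to McFarland 6 (2 × 10^6/mL) and Steers-replicated. Plates were incubated 30 h at 37 °C; MIC was the lowest concentration preventing visible growth.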

Enterococcus faecalis [2] = experiment: In vitro antibacterial activity against Streptococcus Streptococcus faecalis ATCC 10741; assay type: functional; outline: as §1
Serratia marcescens = experiment: In vitro antibacterial activity against Serratia marcescens ATCC 8100; assay type: functional; outline: as §1
Escherichia coli = experiment: In vitro antibacterial activity against Escherichia coli ATCC 15221; assay type: functional; outline: as §1
[3] = In vitro antibacterial activity against Pseudomonas cepacia ATCC 25608; assay type: functional; conditions: Burkholderia cepacia; outline: as §1
Bordetella pertussis = experiment: In vitro antibacterial activity against Bordetella pertussis ATCC 10380; assay type: functional
Outline: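 Agar dilution on Mueller-Hinton agar with drug from 5 mg/mL DMSO stocks, 2-fold diluted through nutrient broth to 12.5–0.006 µg/mL. Inoculum was applied by Steers replicator. MIC was read as the lowest concentration with no visible growth.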

Klebsiella pneumoniae = experiment: In vitro antibacterial activity against Klebsiella pneumoniae ATCC 23357; assay type: functional; outline: as §1
Staphylococcus aureus = experiment: In vitro antibacterial activity against Staphylococcus aureus ATCC 6538-P; assay type: functional; outline: as §1
Proteus mirabilis = experiment: In vitro antibacterial activity against Proteus mirabilis-R 119; assay type: functional; outline: as §1
Streptococcus pyogenes = experiment: In vitro antibacterial activity against Streptococcus pyogenes ATCC 1961-1; assay type: functional; outline: as §1
Pseudomonas aeruginosa = experiment: In vitro antibacterial activity against Pseudomonas aeruginosa ATCC 15422; assay type: functional; outline: as §1
[4] = In vitro antibacterial activity against Salmonella typhi-CDC M4694; assay type: functional, salmonella typhosa
Outline: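 Agar dilution MIC: compounds dissolved in DMSO (5 mg/mL stock), 2-fold serial dilutions in nutrient broth, mixed into Mueller-Hinton agar; series 12.5 down to 0.006 μg/mL. Overnight culture suspended in saline to McFarland 6 (2 × 10^6/mL), spotted with Steers replicator. Incubated 37 °C for 30 h; MIC = lowest concentration preventing visible growth.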

Enterobacter cloacae = experiment: In vitro antibacterial activity against Enterobacter cloacae ATCC 23355; assay type: functional; outline: as §1
Haemophilus influenzae = experiment: In vitro antibacterial activity against Haemophilus influenzae ATCC 9333; assay type: functional; outline: as §1
Enterococcus faecalis [5] = experiment: In vitro antibacterial activity against Streptococcus faecalis ATCC 10741; assay type: functional; outline: as §1

SMILES | MIC [1] [µg/mL] | MIC (Enterococcus faecalis [2]) [µg/mL] | MIC (Serratia marcescens) [µg/mL] | MIC (Escherichia coli) [µg/mL] | MIC [3] [µg/mL] | MIC (Bordetella pertussis) [µg/mL] | MIC (Klebsiella pneumoniae) [µg/mL] | MIC (Staphylococcus aureus) [µg/mL] | MIC (Proteus mirabilis) [µg/mL] | MIC (Streptococcus pyogenes) [µg/mL] | MIC (Pseudomonas aeruginosa) [µg/mL] | MIC [4] [µg/mL] | MIC (Enterobacter cloacae) [µg/mL] | MIC (Haemophilus influenzae) [µg/mL] | MIC (Enterococcus faecalis [5]) [µg/mL]
Cc1c(F)cc2c(=O)c(C(=O)O)cn3c2c1CCC3 | 1.6 (≈ 6.12 µM) | 12.5 (≈ 47.8 µM) | 0.8 (≈ 3.06 µM) | 0.8 (≈ 3.06 µM) | 6.2 (≈ 23.7 µM) | 0.8 (≈ 3.06 µM) | 0.8 (≈ 3.06 µM) | 0.8 (≈ 3.06 µM) | 1.6 (≈ 6.12 µM) | 12.5 (≈ 47.8 µM) | 12.5 (≈ 47.8 µM) | 0.4 (≈ 1.53 µM) | 0.4 (≈ 1.53 µM) | 0.1 (≈ 0.383 µM) | –
Cc1c(F)cc2c(=O)c(C(=O)O)cn3c2c1CC[C@@H]3C | 0.05 (≈ 0.182 µM) | 0.8 (≈ 2.91 µM) | 0.2 (≈ 0.727 µM) | 0.1 (≈ 0.363 µM) | 0.8 (≈ 2.91 µM) | 0.012 (≈ 0.0436 µM) | 0.1 (≈ 0.363 µM) | 0.025 (≈ 0.0908 µM) | 0.4 (≈ 1.45 µM) | 1.6 (≈ 5.81 µM) | 3.1 (≈ 11.3 µM) | 0.05 (≈ 0.182 µM) | 0.1 (≈ 0.363 µM) | 0.006 (≈ 0.0218 µM) | –
Cc1c(F)cc2c(=O)c(C(=O)O)cn3c2c1CC[C@H]3C | 6.2 (≈ 22.5 µM) | 12.5 (≈ 45.4 µM) | 3.1 (≈ 11.3 µM) | 6.2 (≈ 22.5 µM) | 12.5 (≈ 45.4 µM) | 1.6 (≈ 5.81 µM) | 6.2 (≈ 22.5 µM) | 3.1 (≈ 11.3 µM) | 12.5 (≈ 45.4 µM) | 12.5 (≈ 45.4 µM) | 12.5 (≈ 45.4 µM) | 3.1 (≈ 11.3 µM) | 3.1 (≈ 11.3 µM) | 0.4 (≈ 1.45 µM) | –
Cc1c(F)cc2c(=O)c(C(=O)O)cn3c2c1CCC3C (racemic) [IBAFLOXACIN] | 0.1 (≈ 0.363 µM) | – | 0.4 (≈ 1.45 µM) | 0.2 (≈ 0.727 µM) | 0.8 (≈ 2.91 µM) | 0.025 (≈ 0.0908 µM) | 0.2 (≈ 0.727 µM) | 0.05 (≈ 0.182 µM) | 0.8 (≈ 2.91 µM) | 0.8 (≈ 2.91 µM) | 6.2 (≈ 22.5 µM) | 0.1 (≈ 0.363 µM) | 0.2 (≈ 0.727 µM) | 0.006 (≈ 0.0218 µM) | 0.8 (≈ 2.91 µM)
